Assay results from different studies.
Target: Serine/threonine-protein kinase STK11 (STK11, Homo sapiens, UniProt Q15831)
Residues used in one study (Q15831 1-433): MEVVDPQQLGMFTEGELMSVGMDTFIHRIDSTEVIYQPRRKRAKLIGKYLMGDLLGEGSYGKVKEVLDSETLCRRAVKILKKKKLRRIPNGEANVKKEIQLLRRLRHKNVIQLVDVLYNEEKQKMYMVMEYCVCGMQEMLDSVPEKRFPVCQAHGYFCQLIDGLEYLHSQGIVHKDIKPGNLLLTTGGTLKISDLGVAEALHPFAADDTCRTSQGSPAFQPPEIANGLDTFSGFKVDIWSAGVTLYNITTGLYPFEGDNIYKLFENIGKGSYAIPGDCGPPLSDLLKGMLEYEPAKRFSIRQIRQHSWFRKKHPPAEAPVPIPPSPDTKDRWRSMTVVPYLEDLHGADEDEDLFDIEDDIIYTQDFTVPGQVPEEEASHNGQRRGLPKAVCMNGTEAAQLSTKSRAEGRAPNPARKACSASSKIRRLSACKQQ

For `COc1cnc(Nc2cccc(S(N)(=O)=O)c2)nc1N1CCN(c2ccccc2)CC1`, the remaining binding was 82% (binding, competition with immobilised ligand; 1 µM).
With `CN(C)c1nccc(-c2cnn3ncccc23)n1` the remaining binding was 100% (binding; 1 µM).
The remaining binding of `FC(F)(F)Oc1cccc(-c2cnc3ccc(-c4ccncc4)nn23)c1` is reported as 72% (cell-free assay, competition with immobilised ligand; 5 µM).
For `F[C@@H]1CCN(c2nccc(-c3cnn4ncccc34)n2)C1`, the remaining binding was 100% (binding; 1 µM).
`CCN1CCN(Cc2ccc(C(=O)Nc3ccc(C)c(Oc4ccc5c(c4)CC(=O)N5)c3)cc2C(F)(F)F)CC1` has a remaining binding of 100% (binding, competition with immobilised ligand; 1 µM).
The remaining binding of `O=C(NCCCN1CCOCC1)c1ccc(Nc2nccc(-c3cc4ccccc4s3)n2)cc1` is reported as 3.9% (binding, competition with immobilised ligand; 1 µM).
`CO[C@H]1CC[C@H](CNc2ccc(S(=O)(=O)NC(=O)c3ccc(N4CCN(CC5=C(c6ccc(Cl)cc6)CC(C)(C)CC5)CC4)cc3Oc3cnc4[nH]ccc4c3)cc2[N+](=O)[O-])CC1` has a remaining binding of 59% (cell-free assay, competition with immobilised ligand; 1 µM).
`c1cncc(-c2cccc(Nc3nccc(NC4CCCCC4)n3)c2)c1` has a remaining binding of 100% (binding, competition with immobilised ligand; 10 µM).
With `C[C@H](c1ccc(F)cc1)N(Cc1cccc(C(=O)O)c1)C(=O)c1cnc2ccccc2c1` the remaining binding was 100% (cell-free assay, competition with immobilised ligand; 1 µM).
The remaining binding of `O=C(c1ccc(Nc2nccc(-c3cc4ccccc4s3)n2)cc1)N1CCC(N2CCCC2)CC1` is reported as 4.3% (binding, competition with immobilised ligand; 1 µM).
`O=C(Nc1c[nH]nc1C(=O)NC1CCNCC1)c1cc(F)cc(F)c1` gave a remaining binding of 78% (binding, competition with immobilised ligand; 1 µM).
For `N[C@H]1CCN(c2nccc(-c3cnn4ncccc34)n2)C1`, the remaining binding was 65% (binding; 1 µM).
`Nc1ncc2c(n1)-c1c([nH]c3ccc(C#CC4CC4)cc13)CCCC2` has a remaining binding of 100% (binding, competition with immobilised ligand; 1 µM).
For `CNC(=O)[C@@H]1CC[C@@H](n2c(-c3ccc4cnccc4c3)nc3ccc(C(=O)NCc4cccc(C(N)=O)c4)cc32)C1`, the remaining binding was 93% (binding, competition with immobilised ligand; 1 µM).
`O=C(NC[C@@H]1[C@H]2CN(C(=O)OCc3cc(C(F)(F)F)cc(C(F)(F)F)c3)C[C@@H]12)c1ccc2[nH]nnc2c1` gave a remaining binding of 100% (cell-free assay, competition with immobilised ligand; 1 µM).
The remaining binding of `C[C@@H]1CN(c2ccc3ncc(-c4ccc5[nH]nc(C6CC6)c5c4)n3n2)C[C@H](C)O1` is reported as 94% (binding, competition with immobilised ligand; 0.5 µM).
With `O=C(Nc1cccnn1)N1CCC(=Cc2cccc(Oc3ccc(C(F)(F)F)cn3)c2)CC1` the remaining binding was 100% (cell-free assay, competition with immobilised ligand; 1 µM).
The remaining binding of `CN(CCCC(F)(F)F)c1nccc(-c2cnn3ncccc23)n1` is reported as 100% (binding; 1 µM).
`CN(C)C(=O)Cn1cc(-c2nc([C@@](C)(c3ccc(-c4cnc(N)nc4)cc3)C3CC3)no2)cn1` gave a remaining binding of 77% (cell-free assay, competition with immobilised ligand; 1 µM).
`C[C@H]1CCN(c2nccc(-c3cnn4ncccc34)n2)C1` has a remaining binding of 80% (binding; 1 µM).
With `CCc1ccccc1C(=O)Nc1n[nH]c2c(C)c(F)c(C3C(C#N)=C(C)N(C)C(C)=C3C#N)cc12` the remaining binding was 100% (cell-free assay, competition with immobilised ligand; 1 µM).
For `Cc1cnc(Nc2ccc(C(=O)N3CCC(N4CCCC4)CC3)cc2)nc1-c1cc2ccccc2s1`, the remaining binding was 2.5% (binding, competition with immobilised ligand; 1 µM).
For `O=C(O)[C@H]1[C@H](Cn2nnc3ccccc3c2=O)CC[C@@H]1C(=O)c1ccc(OCCC2CCOCC2)cc1`, the remaining binding was 76% (cell-free assay, competition with immobilised ligand; 1 µM).
`Cc1cnn2ncc(-c3ccnc(N(C)C)n3)c2c1` has a remaining binding of 99% (binding; 1 µM).
